Hits are enriched below; roughly 3.5% of the tested compounds scored in any of these assays.
MrgX1 agonist – agonists of human MrgX1 receptor. Q96LB2. MrgX1-HEK293 cells, Fluo-4 calcium fluorescence, agonist mode; active compounds read high. B-score at 10 µM. hit rate 0.44% among 310,000. AID 588627;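 active = calcium response B-score plate-corrected fluorescence ratio at least 3 library SD, with starting fluorescence B-score inside 5 SD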
Target sequence (Q96LB2 whole entry, looked up): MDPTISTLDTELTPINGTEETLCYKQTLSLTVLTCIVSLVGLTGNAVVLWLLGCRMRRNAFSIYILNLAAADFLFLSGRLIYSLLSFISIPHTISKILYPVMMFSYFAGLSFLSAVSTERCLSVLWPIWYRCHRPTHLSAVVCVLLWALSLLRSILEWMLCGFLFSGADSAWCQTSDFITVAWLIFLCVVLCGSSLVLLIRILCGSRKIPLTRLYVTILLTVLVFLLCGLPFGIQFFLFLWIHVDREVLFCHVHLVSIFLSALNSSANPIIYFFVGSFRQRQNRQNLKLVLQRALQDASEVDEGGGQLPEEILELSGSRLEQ
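Test system: Stable human MrgX1 HEK293 cell line | Schedule: Overnight plating before 1 h dye loading | Read-out basis: Baseline-normalised fluorescence change ratio, B-scored | Detection: Kinetic calcium dye fluorescence, Fluo-4 NW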
MrgX1 antagonist – antagonists of human MrgX1 receptor; Q96LB2; MRGX1-HEK293 calcium flux, Fluo-4, BAM8-22 antagonism; active compounds read low; B-score at 10 µM; hit rate 1.3% among 310,000; AID 588676;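 active = calcium-response B-score plate-corrected more than 3 library SD below zero, starting fluorescence within 5 deviations, no agonist response on first addition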;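 also: peak minus trough fluorescence over baseline after final BAM8-22 challenge near maximal dose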
MrgX1 allo act – allosterically activates human MrgX1 receptor signaling; AID 588675; MrgX1-HEK293, Fluo-4 calcium flux, FDSS; active compounds read high; B-score at 10 µM; hit rate 0.63% among 310,000;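 active = plate-corrected calcium response at least 3 library SD above typical, normal starting fluorescence, not activating the receptor alone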;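 also: compound read alongside a low EC10 to EC30 dose of BAM8-22 agonist; peak minus trough fluorescence over baseline measured at the second addition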
RGS4 block – human RGS4 inhibition; B-score at 10 µM; hit rate 0.45% among 310,000; HEK293 M3R/RGS4 inducible, Fluo-4 calcium flux; active compounds read high; triggered by carbachol at its EC20;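 active = B-score, a plate-corrected calcium signal, over three deviations above library mean, with baseline fluorescence within five deviations of library mean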;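 also: RGS4 expression induced by doxycycline in cells with stable M3 receptor; B-score is computed from the integrated fluorescence ratio over baseline after carbachol; higher B-score means a larger calcium signal and so more RGS4 inhibition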
Target sequence (P49798 whole entry, looked up): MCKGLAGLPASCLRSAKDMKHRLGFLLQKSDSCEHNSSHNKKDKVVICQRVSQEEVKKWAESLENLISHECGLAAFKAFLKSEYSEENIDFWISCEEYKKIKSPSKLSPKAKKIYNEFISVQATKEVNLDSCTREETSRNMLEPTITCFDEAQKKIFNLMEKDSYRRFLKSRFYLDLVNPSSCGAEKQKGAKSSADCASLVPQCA
RGS4 pot – RGS4 potentiation or activation. B-score at 10 µM. hit rate 0.92% among 310,000. HEK293 M3R/inducible RGS4, carbachol calcium flux Fluo4; active compounds read low. AID 463111;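 active = B-score of the integrated calcium signal more than 4 SD below the library mean, with starting fluorescence not abnormally high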;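 also: negative B-score means reduced calcium response which marks RGS4 activation or potentiation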
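Assay system: Inducible-RGS4 HEK293 cells carrying M3 receptor | Schedule: Compound preincubation 20 min at room temperature before agonist | Signal: Kinetic calcium fluorescence imaging with Fluo4-AM dye, 2 µM | Read-out basis: B score from integrated fluorescence ratio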
Starred values were filed as active, the others as inactive; i = inactive; · = no result given.

SMILES	MrgX1 agonist	MrgX1 antagonist	MrgX1 allo act	RGS4 block	RGS4 pot
Cc1ccccc1N=C(NOCc1ccc(Cl)cc1Cl)c1nonc1N	i	i	i	i	-7.31*
CCN(CC)CCOC(=O)C1(c2ccccc2)CCOCC1	i	i	i	i	-6.99*
Cc1cc2nc(-c3ccc(SCc4ccc(C#N)cc4)nc3)[nH]c2cc1C	i	-6.12*	i	i	i
CN(C)c1ccc(CNC2CC(C)(C)NC(C)(C)C2)cc1	i	i	i	i	i
COc1cc(Cl)cc2c1Sc1ccccc1/C2=C/CCN(C)C	i	i	i	i	-7.08*
CN(C)NC(=S)Nc1ccc(Cl)cc1	i	-6.02*	i	i	i
O=C(NC(=S)Nc1ccc(F)c(Cl)c1)C1CC1	i	i	i	i	i
COc1ccc(CN2CCCC(C(=O)c3cccc(C(F)(F)F)c3)C2)cc1O (stereo not drawn)	i	i	i	i	-7.61*
O=C(CCCn1cnc([N+](=O)[O-])n1)Nc1ccc(Cl)cc1Cl	i	-9.11*	i	i	i
CN(C)c1ccc(/C=C/C(=O)c2cccnc2)cc1	i	i	i	i	i
O=C(N/N=C\c1cn[nH]c1-c1ccc(Cl)cc1)c1cccs1	i	i	i	i	i
CC1CCC(CN2C(Nc3ccccc3)=NC[C@@H]2C)CC1 (stereo partly drawn)	i	i	i	i	i
Cc1cccn2c(CN(C)CC3Cc4ccccc4O3)c(C(=O)N3CCCCC3)nc12 (stereo not drawn)	i	i	i	i	i
O=C1N/C(=C\c2ccc(O)cc2)C(=O)c2ccccc21	40.3*	i	i	i	i
CCCN(CC(=O)Nc1ccccc1C)C(=O)c1ccc(Cl)c(S(=O)(=O)N2CCCC2)c1	i	i	i	i	i
Cc1ccc(-c2ccc(=O)n(CC(=O)NCCN(CC(C)C)CC(C)C)n2)cc1	i	i	i	i	i
Cc1ccnc2nc(C(=O)OCC(=O)NC(=O)NCc3ccco3)nn12	i	i	i	i	i
COc1ccc(C(=O)C2=NN(C(C)=O)CC2c2ccco2)cc1 (stereo not drawn)	i	i	i	i	i
Cc1ccccc1OCC(=O)Nc1ccc(C)c(S(=O)(=O)N2CCCCCC2)c1	i	i	i	i	i
COc1cc(NC(=O)COC(=O)[C@@H]2CCCN2S(=O)(=O)c2ccc(Cl)cc2)cc(OC)c1OC	i	i	8.86*	·	·
Cc1ccc(-n2nnnc2-c2cccs2)cc1[N+](=O)[O-]	i	i	i	i	-7.41*
CC(=O)c1c(C)[nH]c(C(=O)/C(C#N)=C/c2cccc(C)c2)c1C	i	i	i	i	i
CC(=O)c1c(C)[nH]c(C(=O)OCC(=O)Nc2sc3c(c2C#N)CCC(C)C3)c1C (stereo not drawn)	i	i	i	i	i
O=C(c1ccc(Cn2c(=O)[nH]c3ccccc3c2=O)cc1)N1CCN(c2ccccn2)CC1	i	i	i	i	i
N#CC1=C(N)Oc2c(oc(CO)cc2=O)C1c1ccsc1 (stereo not drawn)	i	i	i	i	i
SMILES	MrgX1 agonist	MrgX1 antagonist	MrgX1 allo act	RGS4 block	RGS4 pot
Cc1noc(C)c1COC(=O)c1cccc(S(=O)(=O)N2c3ccccc3CC2C)c1 (stereo not drawn)	i	i	i	i	-7.4*
C/C(=N\Nc1cc(C(F)(F)F)ccc1Cl)c1ccncc1	i	i	i	i	-7.6*
CC(C)(C)c1cc(O)c(C(C)(C)C)cc1O	41.5*	i	i	i	-8.54*
COc1ccc(C2C=C(c3ccccc3)Nc3ncnn32)cc1 (stereo not drawn)	i	i	9.98*	i	i
Nc1nc(CN2CCN(Cc3ccccc3)CC2)nc(Nc2ccc3c(c2)OCCO3)n1	i	i	i	i	i
CCCCN(C)CCCNC(=O)c1cn(CC)c2ccc(S(=O)(=O)N3CCc4ccccc4C3)cc2c1=O	i	i	i	i	-7.7*
Cc1ccc(SCC(=O)OCC(=O)N(C)CC(=O)Nc2ccc(F)cc2)cc1C	48.5*	i	i	i	i
CC1=C(C(=O)Nc2ccccc2C(=O)NC2CCCCC2)SCCO1	i	i	i	i	i
CCCCCC(=O)Nc1cccc(C2=NOC3(C2)C[C@@H](C(N)=O)N(C(=O)c2cc([N+](=O)[O-])cc([N+](=O)[O-])c2)C3)c1 (stereo partly drawn)	i	-6.12*	i	i	i
COc1cc(/C=C2\SC(=O)N(CC(=O)Nc3ccccc3F)C2=O)cc(Cl)c1O	i	-6.22*	i	i	i
Cn1c(C2=C(O)CN(Cc3ccccc3)C2=N)nc2ccccc21	i	i	i	i	i
CCCN(C(=O)CSCc1ccccc1C)c1c(N)n(Cc2ccccc2)c(=O)[nH]c1=O	i	-7.19*	i	i	i
O=C(CSc1nc2ccccc2s1)N1c2ccccc2Sc2ccc(Cl)cc21	i	i	i	i	i
Cc1ccc(-c2nc(=S)c3c(n2Cc2ccco2)CC(C)(C)OC3)cc1	i	-6.03*	i	i	i
CC(=O)Nc1ccc(S(=O)(=O)NC2CC(=O)N(c3ccc(C)c(C)c3)C2)cc1 (stereo not drawn)	i	i	i	i	i
O=[N+]([O-])c1ccc(-c2ccc(/C=N/Nc3nc(N4CCCC4)nc(N4CCCC4)n3)o2)cc1	34.2*	i	i	i	i
CN1CCN(/C=N/c2sc3c(c2C#N)CCCCC3)CC1	i	i	i	i	i
CCCCNC(=O)CCCCCn1c(=O)[nH]c2cc(C(=O)OC)ccc2c1=O	i	i	13.6*	i	i
O=C(CCC(=O)OCC(=O)c1ccc(Cl)cc1Cl)Nc1cccc2cccnc12	i	-8.38*	i	i	i
O=c1[nH]c2ccc(Br)cc2c(-c2ccccc2)c1N1CCOCC1	i	i	i	i	i
Cc1ccc(C(=O)NC2CCN(CC(=O)Nc3cccc([N+](=O)[O-])c3)CC2)cc1	i	i	i	i	i
Cc1cccc(C(=O)Oc2ccc(/C=N/NC(=O)c3cc(O)cc(O)c3)cc2)c1	i	i	i	i	-10.2*

Screening data (PubChem BioAssay)
